In series [1] the target is T1, Cholesteryl ester transfer protein (Homo sapiens, UniProt P11597).
T1 sequence (P11597 whole entry): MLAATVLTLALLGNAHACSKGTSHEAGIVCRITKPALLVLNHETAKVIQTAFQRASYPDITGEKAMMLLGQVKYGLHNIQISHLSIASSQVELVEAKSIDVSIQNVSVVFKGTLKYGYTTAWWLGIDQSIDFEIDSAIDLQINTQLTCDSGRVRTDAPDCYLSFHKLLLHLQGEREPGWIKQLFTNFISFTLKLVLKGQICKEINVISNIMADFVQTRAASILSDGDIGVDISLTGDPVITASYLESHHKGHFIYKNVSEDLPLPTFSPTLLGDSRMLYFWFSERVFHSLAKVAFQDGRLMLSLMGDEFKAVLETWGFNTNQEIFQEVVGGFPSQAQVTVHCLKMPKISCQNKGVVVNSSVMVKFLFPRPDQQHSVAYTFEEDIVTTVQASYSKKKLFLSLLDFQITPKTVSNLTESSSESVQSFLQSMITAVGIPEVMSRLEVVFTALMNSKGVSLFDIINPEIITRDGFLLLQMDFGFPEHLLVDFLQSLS
As to the kind of experiment: Inhibition of recombinant CETP (unknown origin) assessed as inhibition of BODIPY-labeled cholesteryl transfer to fluorescent substrate by fluorimetric assay.

A short description of series [2]: AUC in Sprague-Dawley rat at 50 mg/Kg, po. The following applies: in vivo. Type of series: ADME. The method in brief: (§1)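 Four adult male Sprague-Dawley rats, fasted 16 h, given a single oral dose of 50 mg/kg suspended in 10% ethanol/10% hydrogenated castor oil/80% water. Heparinized blood was drawn at 0.5–36 h (15 time points) and centrifuged at 3000 rpm for 15 min. Plasma was stored at -70°C until analysis.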

In series [3] the test system is Syrian golden hamster. Briefly: In vivo inhibition of CETP in po dosed high-fat fed syrian hamster model assessed as increase in plasma HDL-cholesterol level administered once daily for 5 days measured 2 hrs post last dose. Type of series: functional, organism-based. The following applies: Mesocricetus auratus. The method in brief: (§2)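 Male Syrian golden hamsters, 8 weeks old and about 110–120 g, fed a diet with 10% lard oil and 3% cholesterol for 4 weeks, then randomized into four groups. Oral dosing once daily for 5 days in 10% ethanol/10% hydrogenated castor oil/80% water, with a vehicle control group. Animals were fasted 16 h before bleeding. Retro-orbital blood was taken at baseline and 2 h after the last dose. Plasma HDL-C was measured on a chemistry analyser and expressed as percent change. Mean ± SEM.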

Series [4] in a line: Terminal half life in Sprague-Dawley rat at 50 mg/Kg, po. Type of series: ADME. Particulars: in vivo, read-out: beta t1/2 (converted). The method in brief:
as §1

Series [5] has as its system Syrian golden hamster. Briefly: In vivo inhibition of CETP in high-fat fed syrian hamster model assessed as increase in plasma HDL-cholesterol level at 30 mg/kg, po administered once daily for 5 days measured 2 hrs post last dose relative to control. Type of series: functional, Mesocricetus auratus. On the set-up: scale not given: the % may be the effect or the level left. A digest of the protocol:
as §2

Series [6] has as its system Syrian golden hamster. As to the kind of experiment: In vivo inhibition of CETP in high-fat fed syrian hamster model assessed as increase in plasma HDL-cholesterol level at 50 mg/kg, po administered once daily for 5 days measured 2 hrs post last dose relative to control. On the set-up: scale not given: the % may be the effect or the level left. Type of series: functional, Mesocricetus auratus. The method in brief: as §2

Series [7] is described as follows: Tmax in Sprague-Dawley rat at 50 mg/Kg, po. Type of series: ADME. Particulars: in vivo. A digest of the protocol: as §1
A short description of series [8]: Cmax in Sprague-Dawley rat at 50 mg/Kg, po. Type of series: ADME. Particulars: in vivo. On the set-up: dose 50 mg/Kg, route oral. A digest of the protocol: as §1

The source made the active and inactive calls. The calls are words filed in the database; no cut-off is given here.

From ChEMBL document CHEMBL3870315, “Design, synthesis and biological evaluation of novel cholesteryl ester transfer protein inhibitors bearing a cycloalkene scaffold” (Eur J Med Chem, 2016) come the findings set out here.

As a reminder, the IC50 is the midpoint of a concentration-inhibition curve. The AUC is the area under the concentration-time curve, a measure of exposure. By Tmax is commonly meant the time at which the peak concentration occurs. In general, Cmax refers to the highest concentration seen after dosing.

As to `COc1ccc(C(C)C)cc1C1=C(CN(Cc2cc(C(F)(F)F)cc(C(F)(F)F)c2)c2ncc(-c3cnn(C)c3)cn2)CCCCC1`, the IC50 in series [1] turned out to be 1620 nM.

As to `COc1ccc(C(C)C)cc1C1=C(CN(Cc2cc(C(F)(F)F)cc(C(F)(F)F)c2)c2ncc(N3CCOCC3)cn2)CC(C)(C)CC1`, the IC50 in series [1] amounted to 860 nM.

Turning to `COc1ccc(C(C)C)cc1C1=C(CN(Cc2cc(C(F)(F)F)cc(C(F)(F)F)c2)C(=O)OCC(C)C)CC(C)(C)CC1`, the IC50 in series [1] was > 50000 nM.

As to `COc1ccc(C(C)C)cc1C1=C(CN(Cc2cc(C(F)(F)F)cc(C(F)(F)F)c2)c2ncc(OCCO)cn2)CC(C)(C)CC1`, in series [1], the IC50 was 190 nM.

As for `COc1ccc(C(C)C)cc1C1=C(CN(Cc2cc(C(F)(F)F)cc(C(F)(F)F)c2)c2ncc(-c3cnn(C)c3)cn2)CCC1`, in series [1], the half-inhibitory concentration (IC50) came out at 2760 nM.

`COc1ccc(C(C)C)cc1C1=C(CN(Cc2cc(C(F)(F)F)cc(C(F)(F)F)c2)c2ncc(N3CCC(NC(C)=O)CC3)cn2)CC(C)(C)CC1`: the IC50 in series [1] came out at 520 nM.

`COc1ccc(C(C)C)cc1C1=C(CN(Cc2cc(C(F)(F)F)cc(C(F)(F)F)c2)C(=O)OCc2ccccc2)CC(C)(C)CC1`: the IC50 in series [1] was > 50000 nM.

For `COc1ccc(C(C)C)cc1C1=C(CN(Cc2cc(C(F)(F)F)cc(C(F)(F)F)c2)c2ncc(-c3c(C)noc3C)cn2)CC(C)(C)CC1`, the IC50 in series [1] is > 50000 nM.

For `COc1ccc(C(C)C)cc1C1=C(CN(Cc2cc(C(F)(F)F)cc(C(F)(F)F)c2)c2ncc(-c3cnn(C)c3)cn2)CCc2ccccc21`, the IC50 in series [1] was found to be 220 nM.

As to `COc1ccc(C(C)C)cc1C1=C(CN(Cc2cc(C(F)(F)F)cc(C(F)(F)F)c2)c2ncc(OCC(=O)O)cn2)CC(C)(C)CC1`, the IC50 in series [1] stood at 360 nM.

As to `COc1ccc(C(C)C)cc1C1=C(CN(Cc2cc(C(F)(F)F)cc(C(F)(F)F)c2)c2ncc(N3CCNCC3)cn2)CC(C)(C)CC1`, the IC50 in series [1] is 350 nM.

As to `CCC1CCC(c2cc(C(C)C)ccc2OC)=C(CN(Cc2cc(C(F)(F)F)cc(C(F)(F)F)c2)c2ncc(-c3cnn(C)c3)cn2)C1` (stereo unspecified), the half-maximal inhibitory concentration (IC50) in series [1] stood at 80 nM.

For `COc1ccc(C(C)C)cc1C1=C(CN(Cc2cc(C(F)(F)F)cc(C(F)(F)F)c2)c2ncc(-c3cnn(C)c3)cn2)CCCC1`, the half-maximal inhibitory concentration (IC50) in series [1] is 930 nM.

In the case of `COc1ccc(C(C)C)cc1C1=C(CN(Cc2cc(C(F)(F)F)cc(C(F)(F)F)c2)c2ncc(O)cn2)CC(C)(C)CC1`, the IC50 in series [1] stood at 3520 nM.

In the case of `COc1ccc(C(C)C)cc1C1=C(CN(Cc2cc(C(F)(F)F)cc(C(F)(F)F)c2)c2ncc(-c3cnn(C)c3)cn2)c2ccccc2CC1`, the IC50 in series [1] is 6630 nM.

`COc1ccc(C(C)C)cc1C1=C(CN(Cc2cc(C(F)(F)F)cc(C(F)(F)F)c2)c2ncc(-c3cccs3)cn2)CC(C)(C)CC1`: the IC50 in series [1] is > 50000 nM.

In the case of `COc1ccc(C(C)C)cc1C1=C(CN(Cc2cc(C(F)(F)F)cc(C(F)(F)F)c2)c2ncc(Br)cn2)CC(C)(C)CC1`, the IC50 in series [1] was > 50000 nM.

As to `COCCOc1cnc(N(CC2=C(c3cc(C(C)C)ccc3OC)CCC(C)(C)C2)Cc2cc(C(F)(F)F)cc(C(F)(F)F)c2)nc1`, the IC50 in series [1] was 420 nM.

As to `COc1ccc(C(C)C)cc1C1=C(CN(Cc2cc(C(F)(F)F)cc(C(F)(F)F)c2)c2ncc(-c3cnn(C)c3)cn2)CC(C)CC1` (stereo unspecified), in series [1], the IC50 turned out to be 60 nM.

Take `COC(=O)COc1cnc(N(CC2=C(c3cc(C(C)C)ccc3OC)CCC(C)(C)C2)Cc2cc(C(F)(F)F)cc(C(F)(F)F)c2)nc1`: the IC50 in series [1] came out at 910 nM.

As for `COC(=O)N(CC1=C(c2cc(C(C)C)ccc2OC)CCC(C)(C)C1)Cc1cc(C(F)(F)F)cc(C(F)(F)F)c1`, the IC50 in series [1] amounted to 21000 nM.

Turning to `COc1ccc(C(C)C)cc1C1=C(CN(Cc2cc(C(F)(F)F)cc(C(F)(F)F)c2)c2ncc(-c3cnn(C)c3)cn2)CC(C)(C)CC1`, the AUC in series [2] came out at 6990 ng·h/mL. The IC50 in series [1] came to 70 nM. Moreover, the Activity result in the series with Syrian golden hamster [3] was “Dose-dependent effect”; in the series on Syrian golden hamster [5] it was 9.3%; in the series on Syrian golden hamster [6], 27.9%. Also, the half-life in series [4] was 11.1 h. Further, in series [7], the Tmax was found to be 2.5 h. The maximum concentration (Cmax) in series [8] was determined as 697 ng/mL.

As for `COc1ccc(C(C)C)cc1C1=C(CN(Cc2cc(C(F)(F)F)cc(C(F)(F)F)c2)c2ncc(N3CCC(N)CC3)cn2)CC(C)(C)CC1`, the IC50 in series [1] was 170 nM.

With `COc1ccc(C(C)C)cc1C1=C(CN(Cc2cc(C(F)(F)F)cc(C(F)(F)F)c2)c2ncc(-c3cnn(C)c3)cn2)CC(C(C)(C)C)CC1` (stereo unspecified), in series [1], the IC50 was determined as 70 nM.

Consider `COc1ccc(C(C)C)cc1C1=C(CN(Cc2cc(C(F)(F)F)cc(C(F)(F)F)c2)c2ncc(N3CCN(C)CC3)cn2)CC(C)(C)CC1`, for which the IC50 in series [1] was determined as 2070 nM.

Regarding `COc1cc(F)c(C(C)C)cc1-c1ccc(C(F)(F)F)cc1CN1C(=O)O[C@H](c2cc(C(F)(F)F)cc(C(F)(F)F)c2)[C@@H]1C`, the outcome with Syrian golden hamster [5] (Mesocricetus auratus) was Active.

For `COc1ccc(C(C)C)cc1C1=C(CN(Cc2cc(C(F)(F)F)cc(C(F)(F)F)c2)c2ncc(OCCCC(=O)O)cn2)CC(C)(C)CC1`, the IC50 in series [1] stood at 300 nM.

For the molecule `COc1ccc(C(C)C)cc1C1=C(CN(Cc2cc(C(F)(F)F)cc(C(F)(F)F)c2)c2ncc(N3CCC(C(=O)O)CC3)cn2)CC(C)(C)CC1`, in series [1], the IC50 stood at 370 nM.

Turning to `COc1ccc(C(C)C)cc1C1=C(CN(Cc2cc(C(F)(F)F)cc(C(F)(F)F)c2)c2ncc(-c3ccnn3C)cn2)CC(C)(C)CC1`, the half-inhibitory concentration (IC50) in series [1] is > 50000 nM.
